The source made the active and inactive calls. No cut-off for these calls is given here.
Key:
Mus musculus [1] = experiment: Antidepressant activity in Kunming mouse assessed as decrease in immobility time at 80 mg/kg, po administered two times at 1 hrs and 24 hrs and measured at last 4 mins of 6 mins test by forced swim test relative to fluoxetine; format: functional; design: scale not given: the % may be the effect or the level left; settings: time 1444 min, 24.07 h
Method in brief: (§1)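 Male Kunming mice, 15–18 g, housed six per cage at 22 ± 1 °C on a 12 h light/dark cycle. Oral dosing 24 h and 1 h before the test. Each mouse placed in a cylinder (25 cm high, 15 cm diameter) holding 10 cm of water at 25 ± 1 °C and made to swim 6 min; immobility over the last 4 min scored by video tracking.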

[2] = Clearance in Kunming mouse at 80 mg/kg, po administered as single dose and measured upto 24 hrs; format: ADME, organism-based; settings: in vivo
[3] = target: T1, Melatonin receptor type 1A (Homo sapiens, UniProt P48039); experiment: (§2) Agonist activity at human MT1 receptor transfected in HEK293T cells co-transfected with tet-inducible luciferase reporter plasmid, pCDNA3.1(+)-CMV-betaArrestin2-tev plasmid and TANGO plasmid assessed as tango arrestin recruitment incubated for 24 hrs by TANGO-GPCR assay based luminescence plate reader analysis; format: functional, cell-based
Mus musculus [4] = experiment: Antidepressant activity in kunming mouse assessed as decrease in DOPAC level in thalamus at 160 mg/kg, po measured after 14 days by HPLC-ECD analysis; format: functional, organism-based; settings: time 14.0 day
Method in brief: (§3)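 Male Kunming mice dosed orally with vehicle or 160 mg kg−1 for 14 days, then killed by cervical dislocation. Brain regions dissected on ice, homogenized in 0.2 M perchloric acid with 0.1 mM EDTA and spun at 4 °C for 20 min. Supernatant analysed by HPLC-ECD at +0.50 V, mobile phase pH 3.0. Amounts given in ng g−1 as mean ± SEM, n = 12.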

HEK293T = experiment: as §2, with “MT1 Q181A mutant” for “MT1”, “shift in concentration response curve” for “tango arrestin recruitment”, “analysis relative to agomelatine” for “analysis”; format: cell-based; settings: filed as agonist
Method in brief: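 293T cells transiently transfected with tet-inducible luciferase reporter, pCDNA3.1(+)-CMV-bArrestin2-tev and TANGO receptor plasmids (wild-type or point mutant). Next day plated at 20 000 cells/well on poly-L-lysine; drug added day 3. Day 4, Bright-Glo added, 20 min, then luminescence read. Concentration–response curves fitted; data mean ± SD.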

Mus musculus [5] = experiment: Antidepressant activity in Kunming mouse assessed as decrease in immobility time at 10 to 160 mg/kg, po administered two times at 1 hrs and 24 hrs and measured at last 4 mins of 6 mins test by forced swim test; format: functional, organism-based; settings: dose 10-160 mg/kg, time 1444.0 min; method in brief: as §1
Mus musculus [6] = experiment: Antidepressant activity in kunming mouse assessed as increase in 5-HT level in hippocampus at 160 mg/kg, po measured after 14 days by HPLC-ECD analysis; format: functional, organism-based; settings: time 14.0 day; method in brief: as §3
[7] = Subacute toxicity in Kunming mouse assessed as effect on spleen structure at 240 mg/kg, po administered for 14 days; format: organism-based; settings: in vivo, 336 h, time 14 day
Method in brief: (§4)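 Subacute oral study following OECD 425. Animals randomised into two groups of six. Vehicle control received 0.5% CMC-Na orally for 14 consecutive days; the treated group received 240 mg kg−1 body weight orally for 14 consecutive days.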

Mus musculus [8] = experiment: Antidepressant activity in kunming mouse assessed as decrease in 5-HIAA level in striatum at 160 mg/kg, po measured after 14 days by HPLC-ECD analysis; format: functional, organism-based; settings: time 14.0 day; method in brief: as §3
Mus musculus [9] = experiment: Antidepressant activity in kunming mouse assessed as decrease in DOPAC level in hippocampus at 160 mg/kg, po measured after 14 days by HPLC-ECD analysis; format: functional, organism-based; settings: time 14.0 day; method in brief: as §3
[10] = Subacute toxicity in Kunming mouse assessed as effect on heart structure at 240 mg/kg, po administered for 14 days; format: organism-based; settings: in vivo, 336 h, time 14 day; method in brief: as §4
Mus musculus [11] = experiment: Antidepressant activity in kunming mouse assessed as decrease in DOPAC level in striatum at 160 mg/kg, po measured after 14 days by HPLC-ECD analysis; format: functional, organism-based; settings: time 14.0 day; method in brief: as §3
Mus musculus [12] = experiment: Antidepressant activity in kunming mouse assessed as increase in 5-HT level in striatum at 160 mg/kg, po measured after 14 days by HPLC-ECD analysis; format: functional, organism-based; settings: time 14.0 day; method in brief: as §3
Mus musculus [13] = experiment: Antidepressant activity in kunming mouse assessed as increase in dopamine level in striatum at 160 mg/kg, po measured after 14 days by HPLC-ECD analysis; format: functional, organism-based; settings: time 14.0 day; method in brief: as §3
Mus musculus [14] = experiment: Antidepressant activity in kunming mouse assessed as decrease in 5-HIAA level in thalamus at 160 mg/kg, po measured after 14 days by HPLC-ECD analysis; format: functional, organism-based; settings: time 14.0 day; method in brief: as §3
[15] = AUC (0 to 24 hrs) in Kunming mouse at 80 mg/kg, po administered as single dose and measured upto 24 hrs; format: ADME, organism-based; design: time < 24 hrs, dose 80 mg/kg, route po; settings: in vivo
Mus musculus [16] = experiment: Antidepressant activity in kunming mouse assessed as increase in dopamine level in frontal cortex at 160 mg/kg, po measured after 14 days by HPLC-ECD analysis; format: functional, organism-based; settings: time 14.0 day; method in brief: as §3
[17] = target: T2, Melatonin receptor type 1B (Homo sapiens, UniProt P49286); experiment: Agonist activity at human MT2 receptor expressed in HEK293 cells by Fluo-8 based calcium assay; format: functional, cell-based
T2 sequence (P49286 whole entry): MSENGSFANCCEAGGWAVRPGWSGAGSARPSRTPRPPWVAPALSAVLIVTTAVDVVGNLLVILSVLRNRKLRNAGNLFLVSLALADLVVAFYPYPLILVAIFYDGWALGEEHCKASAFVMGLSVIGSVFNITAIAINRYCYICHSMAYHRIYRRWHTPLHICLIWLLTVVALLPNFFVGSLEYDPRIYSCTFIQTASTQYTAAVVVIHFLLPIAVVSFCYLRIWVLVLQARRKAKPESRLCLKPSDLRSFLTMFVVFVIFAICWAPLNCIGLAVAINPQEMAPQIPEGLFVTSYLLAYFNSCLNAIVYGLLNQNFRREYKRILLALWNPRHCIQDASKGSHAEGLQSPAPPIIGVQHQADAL

Mus musculus [18] = experiment: Antidepressant activity in Kunming mouse assessed as decrease in immobility time at 160 mg/kg, po and measured after 14 days by forced swim test relative to control; format: functional; design: scale not given: the % may be the effect or the level left; settings: time 14 day
Method in brief: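 Male Kunming mice, 15–18 g, given the test compound orally for 14 days. Forced swim then done in a cylinder 25 cm high and 15 cm in diameter, water 10 cm deep at 25 ± 1 °C. Swim lasted 6 min and immobility over the final 4 min was video-scored against the vehicle group.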

Mus musculus [19] = experiment: Antidepressant activity in kunming mouse assessed as decrease in 5-HIAA level in frontal cortex at 160 mg/kg, po measured after 14 days by HPLC-ECD analysis; format: functional, organism-based; settings: time 14.0 day; method in brief: as §3
[20] = Subacute toxicity in Kunming mouse assessed as effect on lung structure at 240 mg/kg, po administered for 14 days; format: organism-based; settings: in vivo, 336 h, time 14 day; method in brief: as §4
[21] = Cmax in Kunming mouse at 80 mg/kg, po administered as single dose and measured upto 24 hrs; format: ADME, organism-based; design: time < 24 hrs, dose 80 mg/kg, route po; settings: in vivo
[22] = target: T1, Melatonin receptor type 1A; experiment: as §2, with “recruitment by measuring maximum activity” for “recruitment”, “analysis relative to 2-phenylmelatonin” for “analysis”; format: functional, cell-based; settings: filed as agonist
Method in brief: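 Tango arrestin recruitment: 293T cells transiently transfected with a tet-inducible luciferase reporter, CMV-βArrestin2-TEV and TANGO receptor plasmids. On day 2, replated at 20 000 cells per well on poly-L-lysine. Drug added on day 3. On day 4, luciferase reagent added for 20 min and luminescence counted. Curves fitted; data given as mean ± SD.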

T1 sequence (P48039 whole entry, the tested form may be a part): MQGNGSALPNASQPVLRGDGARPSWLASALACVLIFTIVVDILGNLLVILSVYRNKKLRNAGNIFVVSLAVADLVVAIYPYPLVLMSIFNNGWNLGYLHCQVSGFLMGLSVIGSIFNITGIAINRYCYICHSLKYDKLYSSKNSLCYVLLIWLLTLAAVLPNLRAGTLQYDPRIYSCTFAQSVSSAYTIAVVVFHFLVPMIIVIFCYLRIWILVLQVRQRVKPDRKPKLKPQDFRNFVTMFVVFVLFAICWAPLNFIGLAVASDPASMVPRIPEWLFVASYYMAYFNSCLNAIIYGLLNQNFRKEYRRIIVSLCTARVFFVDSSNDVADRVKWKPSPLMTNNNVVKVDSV

COc1cc2c(CN3CCN(C)CC3)coc2cc1C
Activity (Mus musculus [1]): 26% | CL/F [2]: 237 mL/min | EC50 [3]: 21 µM | Activity (Mus musculus [4]): Active | Activity (HEK293T): Active | Activity (Mus musculus [5]): Active | Activity (Mus musculus [6]): Active | Activity [7]: Non-Toxic | Activity (Mus musculus [8]): Active | Activity (Mus musculus [9]): Active | Activity [10]: Non-Toxic | Activity (Mus musculus [11]): Active | Activity (Mus musculus [12]): Active | Activity (Mus musculus [13]): Active | Activity (Mus musculus [14]): Active | AUC [15]: 5400 ng·h/mL | Activity (Mus musculus [16]): Active | EC50 [17]: 260 µM | Activity (Mus musculus [18]): 28% | Activity (Mus musculus [19]): Active | Activity [20]: Non-Toxic | Cmax [21]: 1340 ng/mL | Emax [22]: 46%

— ChEMBL document CHEMBL5108087, “Synthesis and biological evaluation of paeoveitol D derivatives as new melatonin receptor agonists with antidepressant activities” (RSC Med Chem, 2022)
